Reference: ChEMBL document CHEMBL4152356, “Amphipathic sulfonamidobenzamides mimicking small antimicrobial marine natural products; investigation of antibacterial and anti-biofilm activity against antibiotic resistant clinical isolates” (Bioorg Med Chem, 2018)

Assays:
Enterococcus faecium [1] = assay: Antibacterial activity against vancomycin resistant Enterococcus faecium 50,673,722 clinical isolate after 24 hrs by microdilution method; format: functional; details: Enterococcus faecium, 50,673,722, 24 h
Summary of the method: (§1)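 Broth microdilution in Mueller-Hinton broth (modified CLSI M07-A9), clinical isolates at about 1-1.2 × 10^6 cells/ml. Inoculum mixed 1:1 with serial compound dilutions; stocks made in up to 100% DMSO, final DMSO ≤1%. Incubated 24 h.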

Staphylococcus aureus [2] = assay: Antibacterial activity against methicillin resistant Staphylococcus aureus WIS clinical isolate after 24 hrs by microdilution method; format: functional; summary of the method: as §1
Escherichia coli [3] = assay: Antibacterial activity against Escherichia coli ATCC 25922 after 48 hrs by microdilution method; format: functional; details: ATCC 25922, 48 h
Summary of the method: (§2)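 Broth microdilution (CLSI M07-A9, modified) in Mueller-Hinton broth; inoculum about 2.5-3 × 10^4 cells/ml mixed 1:1 with serial compound dilutions. Stock solutions in up to 100% DMSO, final DMSO ≤1%. Incubated 35 °C for 48 h.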

Escherichia coli [4] = assay: Antibacterial activity against imipenem 26-type carbapenemase-producing Escherichia coli 50,857,972 clinical isolate after 24 hrs by microdilution method; format: functional; details: Escherichia coli, 50,857,972, 24 h
Summary of the method: (§3)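 Clinical isolate screen by broth microdilution with about 1-1.2 × 10^6 cells/ml and 24 h incubation. MIC is the lowest concentration with no growth. For isolate collections, MIC90 is the MIC inhibiting ≥90% of isolates. Multidrug resistance was defined as resistance to at least […] antimicrobial class.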

[5] = test system: Staphylococcus epidermidis; assay: Antibacterial activity against methicillin resistant Staphylococcus epidermidis RP62A ATCC 35984/CCUG 31568 after 48 hrs by microdilution method; format: functional; details: RP62A ATCC 35984/CCUG 31568, 48 h
Summary of the method: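 Broth microdilution (modified CLSI M07-A9) against the MRSE reference strain. Inoculum of about 2.5-3 × 10^4 cells/ml in Mueller-Hinton broth mixed 1:1 with serial compound dilutions; final DMSO ≤1%. Incubated 35 °C, 48 h.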

MRC5 = assay: Cytotoxicity against human MRC5 cells after 72 hrs by MTS assay; format: cell-based; details: MRC5, 72 h
Summary of the method: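 MRC-5 lung fibroblasts in DMEM with 10% FBS, 37 °C, 5% CO2; seeded at 4000 cells/well, adhered 24 h, medium replaced. Two-fold dilutions up to 100 µg/ml for 72 h, then MTS for 1 h and absorbance at 485 nm. Controls were 1% DMSO (negative) and 0.5% Triton X-100 (positive). EC50 is the concentration giving 50% inhibition of survival.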

[6] = test system: Staphylococcus epidermidis; assay: Antibiofilm activity against Staphylococcus epidermidis RP62A ATCC 35984/CCUG 31568 incubated for 24 +/- 2 hrs by crystal violet staining based assay; format: functional
Summary of the method: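 Mature S. epidermidis RP62A biofilms: filtered overnight TSB culture adjusted to 2 McFarland, diluted in TSB with 1% glucose to about 6 × 10^6 CFU/ml, grown 24 ± 2 h at 37 °C static, then PBS-washed. Compounds in 50% TSBglu added for 24 ± 2 h at 37 °C. Biomass given as % of untreated control; ≥90% eradication threshold. Compounds tested at 2x, 5x and 10x MIC, 4-8 parallels on 2-3 plates, highest and lowest values excluded.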

Acinetobacter baumannii [7] = assay: Antibacterial activity against oxacillinase 23-producing Acinetobacter baumannii K47-42 clinical isolate after 24 hrs by microdilution method; format: functional; details: K47-42, 24 h; summary of the method: as §1
Enterococcus sp. = assay: Antibacterial activity against Enterococcus sp. clinical isolates after 24 hrs by microdilution method; format: functional; summary of the method: as §3
Klebsiella pneumoniae [8] = assay: Antibacterial activity against New Delhi metallo-beta-lactamase 1-producing Klebsiella pneumoniae K6645 clinical isolate after 24 hrs by microdilution method; format: functional; details: K6645, 24 h; summary of the method: as §3
Bacillus subtilis = assay: Antibacterial activity against Bacillus subtilis 168 ATCC 23857 after 48 hrs by microdilution method; format: functional; details: subsp. subtilis str. 168 ATCC 23857, 48 h; summary of the method: as §2
Escherichia coli [9] = assay: Antibacterial activity against oxacillinase 48-producing Escherichia coli 50,579,417 clinical isolate after 24 hrs by microdilution method; format: functional; details: Escherichia coli, 50,579,417, 24 h; summary of the method: as §3
Staphylococcus aureus [10] = assay: Antibacterial activity against methicillin resistant Staphylococcus aureus 85/2082 clinical isolate after 24 hrs by microdilution method; format: functional; details: 85/2082, 24 h; summary of the method: as §1
Acinetobacter baumannii [11] = assay: Antibacterial activity against oxacillinase 23-producing Acinetobacter baumannii K44-35 clinical isolate after 24 hrs by microdilution method; format: functional; details: K44-35, 24 h; summary of the method: as §1
Enterococcus faecium [12] = assay: Antibacterial activity against vancomycin resistant Enterococcus faecium TUH50-22 clinical isolate after 24 hrs by microdilution method; format: functional; details: TUH50-22, 24 h; summary of the method: as §1
Pseudomonas aeruginosa [13] = assay: Antibacterial activity against Pseudomonas aeruginosa clinical isolates after 24 hrs by microdilution method; format: functional; summary of the method: as §3
Klebsiella pneumoniae [14] = assay: Antibacterial activity against New Delhi metallo-beta-lactamase 1/oxacillinase 181-producing Klebsiella pneumoniae 50531633 clinical isolate after 24 hrs by microdilution method; format: functional; details: Klebsiella pneumoniae, 50531633, 24 h; summary of the method: as §3
Acinetobacter baumannii [15] = assay: Antibacterial activity against oxacillinase 58-producing Acinetobacter baumannii K12-21 clinical isolate after 24 hrs by microdilution method; format: functional; details: K12-21, 24 h; summary of the method: as §1
Pseudomonas aeruginosa [16] = assay: Antibacterial activity against Verona integron-encoded metallo-beta-lactamase 2-producing Pseudomonas aeruginosa K347 clinical isolate after 24 hrs by microdilution method; format: functional; details: K347, 24 h; summary of the method: as §3
Staphylococcus aureus [17] = assay: Antibacterial activity against methicillin resistant Staphylococcus aureus NCTC 10442 clinical isolate after 24 hrs by microdilution method; format: functional; details: NCTC 10442, 24 h; summary of the method: as §1
Staphylococcus aureus [18] = assay: Antibacterial activity against Staphylococcus aureus clinical isolates after 24 hrs by microdilution method; format: functional; summary of the method: as §3
Pseudomonas aeruginosa [19] = assay: Antibacterial activity against Pseudomonas aeruginosa PAO1 DSM 19880 ATCC 15692 after 48 hrs by microdilution method; format: functional; details: PAO1 DSM 19880 ATCC 15692, 48 h; summary of the method: as §2
Pseudomonas aeruginosa [20] = assay: Antibacterial activity against Verona integron-encoded metallo-beta-lactamase 4-producing Pseudomonas aeruginosa K3473 clinical isolate after 24 hrs by microdilution method; format: functional; details: K3473, 24 h; summary of the method: as §3
Klebsiella pneumoniae [21] = assay: Antibacterial activity against oxacillinase 245-producing Klebsiella pneumoniae 50,625,602 clinical isolate after 24 hrs by microdilution method; format: functional; details: Klebsiella pneumoniae, 50,625,602, 24 h; summary of the method: as §3
Pseudomonas aeruginosa [22] = assay: Antibacterial activity against imipenem 14-type carbapenemase-producing Pseudomonas aeruginosa K4424 clinical isolate after 24 hrs by microdilution method; format: functional; details: K4424, 24 h; summary of the method: as §3
Escherichia coli [23] = assay: Antibacterial activity against New Delhi metallo-beta-lactamase 1-producing Escherichia coli 50,676,002 clinical isolate after 24 hrs by microdilution method; format: functional; details: Escherichia coli, 50,676,002, 24 h; summary of the method: as §3
Pseudomonas aeruginosa [24] = assay: Antibacterial activity against Verona integron-encoded metallo-beta-lactamase-producing Pseudomonas aeruginosa 50,692,520 clinical isolate after 24 hrs by microdilution method; format: functional; details: Pseudomonas aeruginosa, 50,692,520, 24 h; summary of the method: as §3
Staphylococcus aureus [25] = assay: Antibacterial activity against methicillin resistant Staphylococcus aureus IHT 99040 clinical isolate after 24 hrs by microdilution method; format: functional; details: IHT 99040, 24 h; summary of the method: as §1
Klebsiella pneumoniae [26] = assay: Antibacterial activity against Klebsiella pneumoniae clinical isolates after 24 hrs by microdilution method; format: functional; summary of the method: as §3
Escherichia coli [27] = assay: Antibacterial activity against Verona integron-encoded metallo-beta-lactamase 29-producing Escherichia coli 50,639,799 clinical isolate after 24 hrs by microdilution method; format: functional; details: Escherichia coli, 50,639,799, 24 h; summary of the method: as §3

Compound CC(C)(C)c1cc(C(C)(C)C)cc(S(=O)(=O)Nc2cc3ccccc3cc2C(=O)NCCNC(=N)N)c1.Cl has an MIC (Enterococcus faecium [1]) of 8 µg/mL, an MIC (Staphylococcus aureus [2]) of 8 µg/mL and an MIC (Escherichia coli [3]) of 8 µg/mL. The MIC (Escherichia coli [4]) was over 32 µg/mL, the MIC [5] was 4 µg/mL and the EC50 (MRC5) was 55 µg/mL. The “MBIC=>90” value [6] was 40 µg/mL, the MIC (Acinetobacter baumannii [7]) was 32 µg/mL and the MIC (Enterococcus sp.) was 8 µg/mL. It also gave an MIC (Klebsiella pneumoniae [8]) of 32 µg/mL, an MIC (Bacillus subtilis) of 4 µg/mL and an MIC (Escherichia coli [9]) of at least 32 µg/mL. The MIC (Staphylococcus aureus [10]) was 8 µg/mL, the MIC (Acinetobacter baumannii [11]) was 32 µg/mL and the MIC (Enterococcus faecium [12]) was 4 µg/mL. It also gave an MIC (Pseudomonas aeruginosa [13]) of 32 to 64 µg/mL, an MIC (Klebsiella pneumoniae [14]) of over 32 µg/mL and an MIC (Acinetobacter baumannii [15]) of 32 µg/mL. For the same compound, the MIC (Pseudomonas aeruginosa [16]) was over 64 µg/mL, the MIC (Staphylococcus aureus [17]) was 8 µg/mL and the MIC (Staphylococcus aureus [18]) was 4 µg/mL. The MIC (Pseudomonas aeruginosa [19]) was 32 µg/mL, the MIC (Pseudomonas aeruginosa [20]) was at least 32 µg/mL and the MIC (Klebsiella pneumoniae [21]) was at least 32 µg/mL. The MIC (Pseudomonas aeruginosa [22]) was over 64 µg/mL, the MIC (Escherichia coli [23]) was over 32 µg/mL and the MIC (Pseudomonas aeruginosa [24]) was at least 64 µg/mL. The MIC (Staphylococcus aureus [25]) was 8 µg/mL, the MIC (Klebsiella pneumoniae [26]) was 16 to 32 µg/mL and the MIC (Escherichia coli [27]) was at least 32 µg/mL.
In the case of CN(c1ccc(C(=O)NCCCNC(=N)N)cc1)S(=O)(=O)c1cc(C(C)(C)C)cc(C(C)(C)C)c1.Cl, the MIC (Enterococcus faecium [1]) is reported as 16 µg/mL, the MIC (Staphylococcus aureus [2]) is reported as 8 µg/mL and the MIC (Escherichia coli [3]) is reported as 16 µg/mL. For the same compound, the MIC (Escherichia coli [4]) was 32 µg/mL, the MIC [5] was 4 µg/mL and the EC50 (MRC5) was 36 µg/mL. For the same compound, the “MBIC=>90” value [6] was 40 µg/mL, the MIC (Acinetobacter baumannii [7]) was 32 µg/mL and the MIC (Enterococcus sp.) was 8 to 16 µg/mL. The MIC (Klebsiella pneumoniae [8]) was 32 µg/mL, the MIC (Bacillus subtilis) was 4 µg/mL and the MIC (Escherichia coli [9]) was at least 32 µg/mL. The MIC (Staphylococcus aureus [10]) was 8 µg/mL, the MIC (Acinetobacter baumannii [11]) was at least 32 µg/mL and the MIC (Enterococcus faecium [12]) was 16 µg/mL. For the same compound, the MIC (Pseudomonas aeruginosa [13]) was 8 to 16 µg/mL, the MIC (Klebsiella pneumoniae [14]) was at least 32 µg/mL and the MIC (Acinetobacter baumannii [15]) was at least 32 µg/mL. The MIC (Pseudomonas aeruginosa [16]) was over 32 µg/mL, the MIC (Staphylococcus aureus [17]) was 8 µg/mL and the MIC (Staphylococcus aureus [18]) was 4 µg/mL. For the same compound, the MIC (Pseudomonas aeruginosa [19]) was 16 µg/mL, the MIC (Pseudomonas aeruginosa [20]) was 32 µg/mL and the MIC (Klebsiella pneumoniae [21]) was at least 32 µg/mL. The MIC (Pseudomonas aeruginosa [22]) was 32 µg/mL, the MIC (Escherichia coli [23]) was at least 32 µg/mL and the MIC (Pseudomonas aeruginosa [24]) was 32 µg/mL. It also gave an MIC (Staphylococcus aureus [25]) of 8 µg/mL, an MIC (Klebsiella pneumoniae [26]) of 32 µg/mL and an MIC (Escherichia coli [27]) of 32 µg/mL.
